MT1-MMP act inh = inhibitors of human MT1-MMP activation; P50281; HT1080 RFP-PRO-GFP cells, GFP/RFP ratio fluorescence, overnight; percent of plate control window, DMSO zero; GFP/RFP ratio change, % at 20 µM; 360,000 tested, 0.061% active; AID 651647;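 active = GFP/RFP ratio change of at least 30% with cell ATP level not reduced by more than half and red fluorescence within 50% of control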
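Assay system: HT1080 RFP-PRO-GFP cells | Dosing: 20 µM single dose, 1% DMSO | Incubation: Cells overnight before dosing, compound overnight, 37 °C, 5% CO2 | Evaluation: GFP/RFP fluorescence ratio | Control set: DMSO-only wells and HT1080 RFP-L50D-GFP cell wells as references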
MsrA act = activates bovine MsrA enzyme; purified bovine MsrA, absorbance read-out; activation, % at 10.6 µM; 360,000 tested, 0.3% active; AID 602163; in the data active = activation above about 7.5%;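 note: 0% = vehicle and 100% = reference activator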
SKN-1 inh = blocks SKN-1 activity in C. elegans; C. elegans VP596 Pgst-4::GFP/RFP ratio, acrylamide-induced, 24 h; inhibition, % at 21.8 µM; 360,000 tested, 0.49% active; AID 624304;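 active = interference check ratio from 0.5 to 1.5 plus GFP to RFP signal ratio inhibition reaching or exceeding a fixed threshold, cut at about 30% in these data, passing the limit was not always enough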
MsrA inh = inhibits bovine methionine sulfoxide reductase A; purified bovine MsrA, absorbance read-out; inhibition, % at 15.5 µM; 360,000 tested, 0.75% active; AID 651718; in the data active = inhibition above about 4.5%;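 note: 0% = vehicle wells with enzyme and 100% = reference inhibitor wells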
pCIP destab = p/CIP protein destabilization | decrease of EGFP signal, % at 10 µM | Q05BA5 | F442A p/CIP-EGFP cells, EGFP fluorescence, 16 h | 290,000 tested, 0.01% active | AID 1984;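 active = EGFP signal decrease of at least 30% at 10 µM or well 3 SD below plate mean, unless failing retest; inactive = the rest, including hits failing retest or dose response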
MsrA act confirm = bovine methionine sulfoxide reductase A activation confirmed. shares compounds with MsrA act. activation, % at 10.6 µM. AID 602270. purified bovine MsrA, absorbance read-out. 1,000 tested, 12% active; in the data active = activation above about 4%;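 note: enzyme coupled to thioredoxin and thioredoxin reductase with NADPH; 0% = vehicle wells and 100% = reference activator wells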
Starred values were filed as active, the others as inactive; . = no result shown. Compounds with a hit are over-represented: about 1.6% of the library has one in this group of screens.

SMILES	MT1-MMP act inh	MsrA act	SKN-1 inh	MsrA inh	pCIP destab	MsrA act confirm
COC(=O)C1=C(C)N(Cc2ccc(C(F)(F)F)cc2)C(=NCc2ccccc2C(F)(F)F)NC1c1cccc(Cl)c1 (stereo not drawn)	.	.	.	0	.	.
CCN1C(=O)N(C)[C@@H](c2ccccc2)C(C(=O)OC)=C1C	2	9.3*	6	0	-9	-4
CS(=O)(=O)c1ccc(N)c(SSc2cc(S(C)(=O)=O)ccc2N)c1	-4	14*	1	1	.	9.8*
Cc1nn(CCCC(=O)Nc2sc3c(c2C#N)CCC3)c(C)c1[N+](=O)[O-]	-7	-1	6	25*	-11	.
CCSc1n[nH]c(=O)n1C	.	.	.	0	.	.
O=C(NCCN1CCCCC1)c1ccc2c(c1)OCCO2	-2	10*	-5	-1	-1	-2
COC(=O)Nc1nnc(/C=C/c2ccccc2)s1	0	-4	-1	3	0	.
COC(=O)C1=C(C)N(Cc2ccccc2C(F)(F)F)C(=NCc2ccccc2C(F)(F)F)NC1c1cccc(C(F)(F)F)c1 (stereo not drawn)	.	.	.	-1	.	.
Cc1ccc(C)c(NS(=O)(=O)c2cc(C(=O)N3CCc4ccccc4C3)ccc2Cl)c1	-10	8.2*	13	0	-17	-2
CC(=O)c1ccc(N2CCN(C(=S)Nc3ccc(Oc4ccccc4)cc3)CC2)cc1	-10	-9	26	3	-51	.
O=C(Cc1ccc(NC(=O)C2CCCN(C(=O)c3ccccc3)C2)cc1)Nc1cccc(C(=O)N2CCCC2)c1 (stereo not drawn)	.	.	.	1	.	.
CC(=O)Nc1ccc(OCC(=O)NCCc2ccccc2)cc1	0	7.8*	3	1	0	0
C[C@@H]1ON(C)[C@H]2C[C@H]3c4cc(-c5ccc6c(c5)OCO6)ccc4CCN3C[C@@H]12	.	.	.	-1	.	.
O=c1oc2ccc(C#CC3(O)CCCCC3)cc2cc1-n1cc(C2(O)CCCCC2)nn1	-2	8.6*	8	-1	.	-1
O=C(Nc1n[nH]c(=S)s1)c1ccco1	-1	8.7*	9	2	-6	2
COC(=O)c1ccc(C(C(=O)NC2CCCCC2)N(C(=O)Cc2cccs2)C2CC2)cc1 (stereo not drawn)	1	7.9*	4	0	-14	-1
Cc1[nH][nH]c(=O)c1N=Nc1ccccc1Cl	3	-3	7	4	12	.
Fc1cc(Cl)c(OCc2noc(-c3ccsc3)n2)c(Cl)c1	0	-6	-15	0	-20	.
COc1cccc(-n2cn[nH]c2=S)c1	1	7.8*	-11	1	3	0
O=C(NN=Cc1ccccc1O)C(=O)Nc1ccc(F)cc1	.	.	.	2	.	.
CCN(CC)S(=O)(=O)c1cc(NC(=O)COC(=O)CCC(=O)c2cccs2)ccc1C	-2	8.4*	-3	2	1	0
COc1ccc(CNCCNC(=O)c2cccs2)c(OC)c1OC	0	18*	-19	1	-12	-2
S=c1[nH]nc(C2CCCCC2)n1/N=C/c1ccc(Cl)cc1	2	-9	-1	1	2	.
Nc1nc2ccccc2n1/N=C/c1ccc([N+](=O)[O-])s1	-1	8.0*	8	3	-18	7.8*
Cc1ccc(S(=O)(=O)N2CCC(C(=O)NCCCOC(C)C)CC2)cc1	1	7.7*	-6	-1	-8	0
SMILES	MT1-MMP act inh	MsrA act	SKN-1 inh	MsrA inh	pCIP destab	MsrA act confirm
CC[C@H](NC(=O)[C@@H](Cc1ccccc1)NC(=O)[C@H]1O[C@@H](n2cnc3c(=O)[nH]c(N)nc32)[C@H](O)[C@@H]1O)c1ccccc1	.	.	.	0	.	.
O=C(Nc1ccccc1)Nc1ccccn1	2	-2	21	-1	2	.
CC(=O)C1=C(C)N(Cc2ccc(Br)cc2)C(=S)NC1c1ccc(F)cc1 (stereo not drawn)	.	.	.	1	.	.
Cc1cc(C)c(S(=O)(=O)/N=C2/C=C(Sc3ncn[nH]3)C(=O)c3ccccc32)cc1C	-94	14*	8	61*	-21	8.0*
Cc1ccc(S(=O)(=O)Nc2cccc(-c3ccc4nnc(C)n4n3)c2)s1	10	20*	-8	-1	20	0
CCOC(=O)c1cnc(Nc2nc3ccccc3o2)nc1CSc1nnc(C)s1	14	15*	-1	1	.	1
CC(OC(=O)CNC(=O)C12CC3CC(CC(C3)C1)C2)C(=O)Nc1ccc(S(N)(=O)=O)cc1 (stereo not drawn)	2	9.1*	10	0	-10	3
O=C(Cn1ncc2c1-c1ccccc1OC2)N(Cc1ccco1)C1CCCCC1	3	7.7*	8	-1	-7	-1
C/C(=N\OC(=O)c1ccc(Br)cc1)c1ccccn1	4	-3	-6	-1	-8	.
COc1cccc(OC)c1OCCOc1ccc(C(=O)c2ccccc2)cc1	-1	18*	6	0	-2	1
CC(C)OC(=O)CSc1nc2cc3c(cc2cc1C#N)OCO3	-2	-8	34*	0	2	.
O=C(Cn1sc2ccccc2c1=O)Nc1ccccc1	-1	7.7*	10	0	.	2
O=C(O)CSc1nnc(Cc2ccccc2)n1Cc1ccccc1	2	-4	15	-1	-7	.
Cc1cc(C)n(-c2ccc(C(=O)Nc3ccc4c(c3)OCO4)cc2)n1	2	8.4*	13	1	4	-6
O=C(Cc1ccccc1)N/N=C/c1ccc([N+](=O)[O-])s1	-7	7.9*	5	2	-20	1
O=C(OCCN1CCCC1)C1(c2ccccc2)CCCC1	-2	9.6*	1	0	-5	-2
CCn1c(SCC(=O)Nc2cc(C)on2)nnc1-c1ccncc1	9	-2	5	0	-17	.
Cc1cc(=O)[nH]c(SCC(=O)N2CCc3ccccc3C2)n1	6	9.5*	-4	-2	6	1
CCOC(=O)c1cc2c(=O)n3ccccc3nc2n(CCOC)c1=NC(=O)C(C)(C)C	3	8.2*	-3	0	-2	0
c1ccc(COCCc2cn(Cc3ccccc3)c3ccccc23)cc1	.	.	.	1	.	.
CCCCCc1c(C)nc(Nc2ccc(F)cc2)[nH]c1=O	-2	9.8*	10	-1	-8	1
Cc1cc2c(c(=O)o1)[C@@]1(C(=O)N(C)c3ccccc31)C1=C(CC(C)(C)CC1=O)O2	.	.	.	0	.	.
O=C1c2ccccc2/C(=C\c2ccc(Br)nc2)N1c1ccccc1	.	.	.	1	.	.
Clc1ccc(SCc2cc(Cl)nc(-c3ccccc3)n2)cc1	8	-2	25	0	.	.
O=C1c2ccccc2C(=O)c2c(/C=C/N3CCCCC3)ccnc21	-45	9.7*	27	1	.	4.3*
O=C(O)C1CCCN1C(=O)c1cccc(Cl)c1 (stereo not drawn)	.	.	.	0	.	.
COc1ccc(S(=O)(=O)N(CC(=O)NCC2CCCO2)c2ccc(Cl)cc2)cc1 (stereo not drawn)	-2	2	9	0	-1	.

From PubChem BioAssay
